Data taken from ChEMBL document CHEMBL1949501, “Novel acid-type cyclooxygenase-2 inhibitors: Design, synthesis, and structure-activity relationship for anti-inflammatory drug” (Eur J Med Chem, 2012).

Legend:
[1] = molecular target: T1, Prostaglandin G/H synthase 2 (Homo sapiens, UniProt P35354); experiment: Inhibition of COX-2-mediated PGE2 production in LPS-induced human whole blood after 24 hrs by RIA
T1 sequence (P35354 whole entry): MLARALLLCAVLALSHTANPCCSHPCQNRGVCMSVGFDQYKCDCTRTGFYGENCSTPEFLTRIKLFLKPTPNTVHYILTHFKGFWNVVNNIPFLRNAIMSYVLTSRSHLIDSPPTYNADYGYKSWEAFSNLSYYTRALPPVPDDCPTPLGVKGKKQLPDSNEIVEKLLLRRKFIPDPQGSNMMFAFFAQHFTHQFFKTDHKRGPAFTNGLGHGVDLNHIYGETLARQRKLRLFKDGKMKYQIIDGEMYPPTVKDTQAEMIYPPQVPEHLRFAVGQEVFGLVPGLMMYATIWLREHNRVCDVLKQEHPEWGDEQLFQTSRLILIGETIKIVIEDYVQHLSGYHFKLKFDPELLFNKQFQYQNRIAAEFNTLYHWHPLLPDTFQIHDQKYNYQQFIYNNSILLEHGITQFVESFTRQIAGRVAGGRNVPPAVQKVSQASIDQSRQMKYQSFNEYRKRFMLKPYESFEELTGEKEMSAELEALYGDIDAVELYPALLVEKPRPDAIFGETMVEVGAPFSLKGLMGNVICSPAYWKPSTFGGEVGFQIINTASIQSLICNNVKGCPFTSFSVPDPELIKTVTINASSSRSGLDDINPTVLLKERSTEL
In short: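 Heparinized whole blood from healthy adult volunteers mixed with compound in DMSO (0.1–100 µM final; DMSO under 0.1%) and E. coli 0111:B4 LPS (30 µg/mL final), incubated 24 h at 37 °C to induce COX-2; PGE2 synthesis measured; IC50.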

[2] = molecular target: T2, Prostaglandin G/H synthase 1 (Homo sapiens, UniProt P23219); experiment: Inhibition of COX-1-mediated TXB2 production in human whole blood after 30 mins post A23187 stimulation by RIA
[3] = molecular target: T1, Prostaglandin G/H synthase 2; experiment: Inhibition of COX-2-mediated 6-keto-PGF1alpha production in IL-1beta-induced HUVEC preincubated for 20 mins prior A23187 stimulation measured after 15 mins by RIA
[4] = molecular target: T2, Prostaglandin G/H synthase 1; experiment: Inhibition of COX-1-mediated TXB2 production in human platelets preincubated for 20 mins prior A23187 stimulation measured after 15 mins by RIA
[5] = molecular target: COX-1/COX-2 (Homo sapiens) (UniProt P35354+P23219); experiment: Selectivity ratio of IC50 for COX-1-mediated TXB2 production in human platelets to IC50 for COX-2-mediated 6-keto-PGF1alpha production in IL-1beta-induced HUVEC
Rattus norvegicus = experiment: Antiinflammatory activity in SPF/VAF Sprague-Dawley rat assessed as inhibition of carrageenan-induced paw oedema at 10 mg/kg, po administered 1 hr prior carrageenan challenge measured after 3 hrs by plethysmometry; type: functional
In short: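 Male SPF/VAF Sprague-Dawley rats (Crj:CD(SD), 5 weeks, 110–130 g), fasted overnight, given carrageenan intraplantarly in the hind paw. Test compound or vehicle (5% (v/v) Tween 80 in distilled water) dosed orally at 1 mL/100 g body weight 1 h before carrageenan. Foot volume read by water-displacement plethysmometer before and 3 h after injection; percent inhibition relative to vehicle group taken as 0%.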

Sequence of COX-1/COX-2 (Homo sapiens) (P23219 whole entry, looked up, one chain of several): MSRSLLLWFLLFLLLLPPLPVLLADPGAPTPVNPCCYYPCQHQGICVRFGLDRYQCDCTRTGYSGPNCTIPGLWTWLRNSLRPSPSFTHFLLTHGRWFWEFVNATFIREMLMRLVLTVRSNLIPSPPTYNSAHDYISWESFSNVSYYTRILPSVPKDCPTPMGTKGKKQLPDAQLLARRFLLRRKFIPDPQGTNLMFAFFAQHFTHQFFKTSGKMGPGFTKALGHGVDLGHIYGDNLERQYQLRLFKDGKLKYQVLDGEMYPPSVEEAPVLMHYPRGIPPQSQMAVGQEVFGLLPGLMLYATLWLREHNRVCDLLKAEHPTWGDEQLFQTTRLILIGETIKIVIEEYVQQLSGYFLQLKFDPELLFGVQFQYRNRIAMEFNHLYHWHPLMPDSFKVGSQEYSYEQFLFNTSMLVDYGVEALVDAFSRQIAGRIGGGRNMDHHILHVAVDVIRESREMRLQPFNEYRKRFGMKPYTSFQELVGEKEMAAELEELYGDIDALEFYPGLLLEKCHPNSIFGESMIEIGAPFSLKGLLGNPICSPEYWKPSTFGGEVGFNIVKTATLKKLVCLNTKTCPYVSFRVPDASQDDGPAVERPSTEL
T2 sequence (P23219 whole entry): as the sequence (P23219 whole entry, looked up, one chain of several) above

IC50 [1] [nM]	IC50 [2] [nM]	IC50 [3] [nM]	IC50 [4] [nM]	Ratio IC50 [5]	Structure (SMILES)	inhibition in vivo at 10 mg/kg (Rattus norvegicus) [%]
5700	> 100000	421	> 10000		CCc1ccnc(C(=O)c2[nH]c3ccc(OC(F)(F)F)cc3c2CC(=O)O)c1	
		41.5	1510		Cc1ccnc(C(=O)c2[nH]c3ccc(C(C)(C)C)cc3c2CC(=O)O)c1	
2200	> 100000	128	3050	23.8	COc1ccc2[nH]c(C(=O)c3cc(C)ccn3)c(CC(=O)O)c2c1	
100	7700	6.77	65.9	9.73	Cc1ccnc(C(=O)c2[nH]c3cc(Cl)c(F)cc3c2CC(=O)O)c1	
1900	> 100000	39.6	1000		Cc1ccnc(C(=O)c2[nH]c3ccc(OC(F)(F)F)cc3c2CC(=O)O)c1	
150	21400	5.68	150	26.4	Cc1ccnc(C(=O)c2[nH]c3ccc(F)cc3c2CC(=O)O)c1	
1900	> 100000	128	> 10000	> 78.1	COc1ccc2c(CC(=O)O)c(C(=O)c3cc(C)ccn3)[nH]c2c1	
		19.2	> 10000	> 521	O=C(O)Cc1c(C(=O)c2cc3c(cn2)CCCC3)[nH]c2cc(Cl)ccc12	
		598	> 10000		CCOc1cnc(C(=O)c2[nH]c3cc(Cl)ccc3c2CC(=O)O)cc1CC	
		30.7	> 10000	> 326	CCc1cc(C(=O)c2[nH]c3cc(Cl)ccc3c2CC(=O)O)ncc1Cl	
1600	47000	15.7	882		CCc1ccc2[nH]c(C(=O)c3cc(C)ccn3)c(CC(=O)O)c2c1	
		414	> 10000		CCc1ccc2c(CC(=O)O)c(C(=O)c3cc(C)ccn3)[nH]c2c1	
155	33500	9.81	849	86.5	Cc1ccnc(C(=O)c2[nH]c3cc(F)ccc3c2CC(=O)O)c1	70
